Measurements published in ChEMBL document CHEMBL4396878, “Mechanisms of Specific versus Nonspecific Interactions of Aggregation-Prone Inhibitors and Attenuators” (J Med Chem, 2019).
pKd: −log10 of the molar value. Activity calls are given as the source filed them. The calls are words filed in the database; no cut-off is given here.

Experiments:
Albumin [1] = biological target: T1, Albumin (Homo sapiens, UniProt P02768); assay: Displacement of ANS from human serum albumin up to 50 uM by fluorescence assay
In short: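 Fluorescence competition: 2.5 μM HSA with 5 or 100 μM ANS, ligand added over a concentration range. Excitation 360 nm; emission read at 460 and 480 nm to check for blue shift. Signal normalized between ANS alone (minimum) and HSA:ANS (maximum).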

[2] = Aggregation property of the compound assessed as change in chemical shift by 1H-NMR analysis; format: physicochemical
In short: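 Line widths, chemical shifts and peak intensities tracked; CAC taken as the concentration where intensities deviate from linear dependence, or, for line width, the minimal concentration that increases peak width.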

Albumin [3] = biological target: T1, Albumin; assay: Displacement of dansylated phenylalanine from human serum albumin by fluorescence assay; conditions: read-out: Kd(app)
In short: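 Competition of ligand against 100 μM dansyl-phenylalanine (binds Sudlow sites 1 and 2) bound to 2.5 μM HSA. Excitation 370 nm, emission 480 nm. Fractional saturation modelled with two sites, free HSA assumed negligible; least-squares fit with no further ESI sites, giving maximum apparent dissociation constants.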

[4] = Binding affinity to Triton-X 100 assessed as intra-molecular saturation transfer at 100 uM at 6.61 ppm by STD spectra analysis
In short: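 STD NMR, saturation by a train of 40 Gaussian pulses of 50 ms each; selective on-resonance irradiation at the stated ppm (TX at 7.48 ppm), off-resonance at 30 ppm, interleaved and subtracted by phase cycling. 32K points, 16 ppm width centred at 4.7 ppm, 256 scans, 16 dummy scans, 0.1 s recycle delay (~15 min); 3 Hz exponential line broadening.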

[5] = biological target: T2, Rap guanine nucleotide exchange factor 3 (Homo sapiens) (UniProt O95398); assay: Binding affinity to human EPAC1 cAMP binding domain (149 to 318 residues) assessed as intensity loss using aggregate form of compound by [15N-1H]HSQC spectroscopic analysis
T2 sequence (whole entry): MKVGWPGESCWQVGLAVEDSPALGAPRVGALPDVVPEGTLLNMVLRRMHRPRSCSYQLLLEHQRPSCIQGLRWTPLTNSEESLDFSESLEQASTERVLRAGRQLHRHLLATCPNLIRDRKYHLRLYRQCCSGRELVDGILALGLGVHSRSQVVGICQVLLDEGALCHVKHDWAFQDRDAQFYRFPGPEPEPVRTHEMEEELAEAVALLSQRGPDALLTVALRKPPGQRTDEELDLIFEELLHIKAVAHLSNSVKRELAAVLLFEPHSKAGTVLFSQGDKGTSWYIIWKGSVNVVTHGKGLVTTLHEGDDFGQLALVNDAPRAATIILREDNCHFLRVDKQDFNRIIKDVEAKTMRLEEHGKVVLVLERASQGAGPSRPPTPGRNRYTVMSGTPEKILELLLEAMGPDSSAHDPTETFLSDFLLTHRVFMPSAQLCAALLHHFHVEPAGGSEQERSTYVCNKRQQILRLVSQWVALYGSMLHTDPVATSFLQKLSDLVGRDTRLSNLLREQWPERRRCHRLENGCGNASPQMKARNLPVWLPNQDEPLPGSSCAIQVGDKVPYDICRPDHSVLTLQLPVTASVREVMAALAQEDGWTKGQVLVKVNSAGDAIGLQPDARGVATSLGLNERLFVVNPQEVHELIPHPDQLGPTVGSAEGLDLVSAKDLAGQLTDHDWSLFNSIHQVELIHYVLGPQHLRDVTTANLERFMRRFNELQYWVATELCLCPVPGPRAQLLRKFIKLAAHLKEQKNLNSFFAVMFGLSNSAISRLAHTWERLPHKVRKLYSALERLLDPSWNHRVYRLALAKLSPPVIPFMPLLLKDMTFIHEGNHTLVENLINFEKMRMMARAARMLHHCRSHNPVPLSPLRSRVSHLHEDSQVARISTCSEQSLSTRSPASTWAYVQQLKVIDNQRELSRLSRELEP

T1 sequence (P02768 whole entry): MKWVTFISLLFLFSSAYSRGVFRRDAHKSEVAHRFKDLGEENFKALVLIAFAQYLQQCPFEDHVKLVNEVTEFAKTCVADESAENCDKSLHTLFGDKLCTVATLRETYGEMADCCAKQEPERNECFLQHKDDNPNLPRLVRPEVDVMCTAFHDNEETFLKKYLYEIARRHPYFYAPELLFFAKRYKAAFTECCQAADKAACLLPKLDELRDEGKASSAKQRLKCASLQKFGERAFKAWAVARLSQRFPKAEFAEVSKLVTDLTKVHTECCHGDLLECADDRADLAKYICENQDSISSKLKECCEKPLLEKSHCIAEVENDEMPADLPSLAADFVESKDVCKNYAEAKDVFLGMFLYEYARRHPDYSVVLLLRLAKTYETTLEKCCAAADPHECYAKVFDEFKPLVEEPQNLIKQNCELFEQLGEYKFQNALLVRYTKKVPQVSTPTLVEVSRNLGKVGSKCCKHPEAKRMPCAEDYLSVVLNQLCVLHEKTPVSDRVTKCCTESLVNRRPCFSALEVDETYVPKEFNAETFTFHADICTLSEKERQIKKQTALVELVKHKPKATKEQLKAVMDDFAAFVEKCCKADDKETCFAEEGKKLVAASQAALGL

- Activity (Albumin [1]): Active
- Activity [2]: Not Active
- pKd (Albumin [3]): 7.00
- Activity [4]: Active
- Activity [5]: Active
SMILES: CC(C)(C)c1cc(C(=O)/C(C#N)=N/Nc2cccc(Cl)c2)no1
